Laboratory results taken from ChEMBL document CHEMBL1146321, “Transformation of mu-opioid receptor agonists into biologically potent mu-opioid receptor antagonists” (Bioorg Med Chem, 2007).
Calls of active or inactive are those of the source.

How the values were obtained:
[1] = target: Opioid receptors; mu & delta (Rattus norvegicus) (UniProt P33533+P33535); test: Selectivity for rat mu opioid receptor over rat delta opioid receptor; format: protein assay
Mu-type opioid receptor [2] = target: Mu-type opioid receptor (Rattus norvegicus, UniProt P33535); test: Displacement of [3H]DAMGO from mu opioid receptor in rat brain P2 synaptosome; format: tissue-based
Sequence of Mu-type opioid receptor (Rattus norvegicus, UniProt P33535) (P33535 whole entry): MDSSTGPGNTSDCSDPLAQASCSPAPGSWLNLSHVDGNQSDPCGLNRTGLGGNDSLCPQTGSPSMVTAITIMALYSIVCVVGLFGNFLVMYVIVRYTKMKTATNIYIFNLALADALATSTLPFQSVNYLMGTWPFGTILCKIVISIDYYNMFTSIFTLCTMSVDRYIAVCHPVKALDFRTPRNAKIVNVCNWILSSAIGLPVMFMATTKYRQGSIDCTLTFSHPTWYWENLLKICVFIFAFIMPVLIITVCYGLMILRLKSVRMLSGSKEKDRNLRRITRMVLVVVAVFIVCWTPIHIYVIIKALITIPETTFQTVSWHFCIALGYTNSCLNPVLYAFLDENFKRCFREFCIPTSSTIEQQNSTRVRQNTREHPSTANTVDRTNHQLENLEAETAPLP

[3] = target: Delta-type opioid receptor (Rattus norvegicus, UniProt P33533); test: Displacement of [3H]deltorphin 2 from delta opioid receptor in rat brain P2 synaptosome; format: tissue-based
Sequence of Delta-type opioid receptor (Rattus norvegicus, UniProt P33533) (P33533 whole entry): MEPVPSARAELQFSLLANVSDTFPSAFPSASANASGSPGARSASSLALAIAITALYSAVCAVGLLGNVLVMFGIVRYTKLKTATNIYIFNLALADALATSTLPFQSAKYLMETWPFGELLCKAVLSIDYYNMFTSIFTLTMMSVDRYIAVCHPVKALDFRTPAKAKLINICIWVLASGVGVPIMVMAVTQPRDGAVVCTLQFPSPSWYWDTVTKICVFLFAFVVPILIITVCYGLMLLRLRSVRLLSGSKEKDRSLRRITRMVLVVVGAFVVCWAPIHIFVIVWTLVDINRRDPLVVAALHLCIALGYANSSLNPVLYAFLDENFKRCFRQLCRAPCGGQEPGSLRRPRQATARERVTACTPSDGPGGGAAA

Mu-type opioid receptor [4] = target: T1, Mu-type opioid receptor (Cavia porcellus, UniProt P97266); test: Agonist activity at mu opioid receptor in Hartley guinea pig intestine assessed as inhibition of electrically evoked myenteric plexus longitudinal muscle contractions; format: functional, tissue-based
T1 sequence (P97266 whole entry): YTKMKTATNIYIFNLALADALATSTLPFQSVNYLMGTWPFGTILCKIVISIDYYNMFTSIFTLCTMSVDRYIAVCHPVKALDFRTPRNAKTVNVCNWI
How it was run: (§1)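 Isolated tissue in organ baths of balanced physiological salt buffer, pH 7.5: male Hartley guinea pig ileum myenteric plexus longitudinal muscle (μ) or single mouse vas deferens (δ). Agonist inhibition of electrically evoked contractions; IC50 (nM) from dose–response curves, mean ± SE of five to six separate tissue preparations.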

Mu-type opioid receptor [5] = target: T1, Mu-type opioid receptor; test: Antagonist activity at mu opioid receptor in Hartley guinea pig intestine assessed as inhibition of DAMGO-induced effect on myenteric plexus longitudinal muscle contractions; format: functional, tissue-based; settings: read-out: pA2 (converted)
[6] = target: T2, Delta-type opioid receptor (Mus musculus, UniProt P32300); test: Agonist activity at delta opioid receptor in mouse vas deferens assessed as inhibition of electrically evoked muscle contractions; format: functional, tissue-based; how it was run: as §1
T2 sequence (P32300 whole entry): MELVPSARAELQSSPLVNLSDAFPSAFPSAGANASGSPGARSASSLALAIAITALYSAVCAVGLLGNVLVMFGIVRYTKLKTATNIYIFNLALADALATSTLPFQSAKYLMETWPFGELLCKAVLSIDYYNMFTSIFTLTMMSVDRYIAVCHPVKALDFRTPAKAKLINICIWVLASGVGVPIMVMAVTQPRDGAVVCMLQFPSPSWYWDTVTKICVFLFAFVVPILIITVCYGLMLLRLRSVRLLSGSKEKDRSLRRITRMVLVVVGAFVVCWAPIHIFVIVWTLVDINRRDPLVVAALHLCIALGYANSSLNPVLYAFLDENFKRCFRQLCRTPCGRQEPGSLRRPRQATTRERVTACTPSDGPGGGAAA

[7] = target: T2, Delta-type opioid receptor; test: Antagonist activity at delta opioid receptor in mouse vas deferens assessed as inhibition of deltorphin 2-induced effect on muscle contractions; format: functional, tissue-based; settings: read-out: pA2 (converted)
[8] = Ratio of pA2 for delta opioid receptor in MVD to pA2 for mu opioid receptor in GPI; format: functional
Hippocampus = test: Inhibition of ethanol-induced frequency of spontaneous inhibitory post-synaptic currents in rat hippocampal neurons by patch clamp technique at 300 nM; format: functional
How it was run: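 Rat hippocampal slices (300 µm), held in oxygenated ACSF 60 min at room temperature. Whole-cell patch clamp of CA1 pyramidal cells at −70 mV. GABAA IPSCs isolated with 50 µM AP5 and 20 µM DNQX. Recording periods of 10 min each: baseline, then 60 mM EtOH, then compound in EtOH. n = 6 slices; paired t-tests.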

[9] = target: Mu-type opioid receptor (Cavia porcellus) (UniProt P97266); test: Agonist activity at mu opioid receptor in Hartley guinea pig intestine assessed as inhibition of electrically evoked myenteric plexus longitudinal muscle contractions at 10000 nM; format: functional, tissue-based
Sequence of Mu-type opioid receptor (Cavia porcellus) (P97266 whole entry): as the sequence (P97266 whole entry) above

[10] = target: Delta-type opioid receptor (Mus musculus) (UniProt P32300); test: Agonist activity at delta opioid receptor in mouse vas deferens assessed as inhibition of electrically evoked muscle contractions at 10000 nM; format: functional, tissue-based
Sequence of Delta-type opioid receptor (Mus musculus) (P32300 whole entry): as the sequence (P32300 whole entry) above

Mus musculus [11] = test: Inhibition of morphine-induced antinociception in mouse at 0.148 ng, icv after 10 mins by hot plate test; format: functional, organism-based
How it was run: (§2)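 Male mice received morphine 4 mg/kg sc, then test compound icv 5 min later. Hot plate at 55.0 °C; latency to hind-paw licking or shaking, baseline 15 s, cut-off 30 s, read 10 min after icv dosing. Results as %MPE. AD50 is the dose blocking 50% of morphine antinociception at 10 min; 95% confidence limits; n = 10–17 mice per point.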

Mus musculus [12] = test: Inhibition of morphine-induced spinal antinociception in intracerebroventricularly dosed mouse by tail-flick test; format: functional, organism-based
How it was run: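 Male mice given morphine 4 mg/kg sc, then compound icv 5 min later. Tail-flick latency measured to radiant heat, baseline 2–3 s, cut-off 8 s.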

Mus musculus [13] = test: Inhibition of morphine-induced antinociception in mouse at 2.38 ng, icv after 10 mins by hot plate test; format: functional; how it was run: as §2

Sequence of Opioid receptors; mu & delta (Rattus norvegicus) (P33533 whole entry, looked up): as the sequence (P33533 whole entry) above
Sequence of Opioid receptors; mu & delta (Rattus norvegicus) (P33535 whole entry, looked up): as the sequence (P33535 whole entry) above

Compound | Ratio Ki [1] | Ki (Mu-type opioid receptor [2]) [nM] | Ki [3] [nM] | IC50 (Mu-type opioid receptor [4]) [nM] | Kb (Mu-type opioid receptor [5]) [nM] | IC50 [6] [nM] | Kb [7] [nM] | Ratio pA2 [8] | inhibition at 0.3 µM (Hippocampus) [%] | inhibition [9] [%] | inhibition [10] [%] | Activity (Mus musculus [11]) | Activity (Mus musculus [12]) | AD50 (Mus musculus [13]) [ng]
C=CCN[C@@H](Cc1ccc(O)cc1)C(=O)N1CCC[C@H]1C(=O)N[C@@H](Cc1ccccc1)C(=O)N[C@@H](Cc1ccccc1)C(N)=O | 57 | – | – | – | – | – | – | – | – | – | – | – | – | –
C=CCN[C@@H](Cc1c(C)cc(O)cc1C)C(=O)N1CCC[C@H]1C(=O)N[C@@H](Cc1c[nH]c2ccccc12)C(=O)N[C@@H](Cc1ccccc1)C(N)=O | 40 | 0.26 | 10.3 | > 10000 | 6.61 | > 10000 | 47.9 | 7.2 | 26 | 49 | 37.5 | – | – | –
Cc1cc(O)cc(C)c1C[C@H](N)C(=O)N1CCC[C@H]1C(=O)N[C@@H](Cc1c[nH]c2ccccc12)C(=O)N[C@@H](Cc1ccccc1)C(N)=O | 104 | 0.054 | 5.6 | 0.27 | – | > 10000 | 2.51 | – | – | – | 21.6 | – | – | –
C=CCN[C@@H](Cc1c(C)cc(O)cc1C)C(=O)N1CCC[C@H]1C(=O)N[C@@H](Cc1ccccc1)C(=O)N[C@@H](Cc1ccccc1)C(N)=O | 1240 | 0.45 | 560 | > 10000 | 2.57 | > 10000 | 479 | 186 | – | 49.3 | 42.8 | inactive | inactive | –
C=CCNC(=O)[C@H](Cc1ccccc1)NC(=O)[C@H](Cc1ccccc1)NC(=O)[C@@H]1CCCN1C(=O)[C@H](Cc1ccc(O)cc1)NCC=C | 6 | – | – | – | – | – | – | – | – | – | – | – | – | –
C=CCN1CC[C@]23c4c5ccc(O)c4O[C@H]2C(=O)CC[C@@]3(O)[C@H]1C5 [NALOXONE] | – | – | – | – | – | – | – | – | – | – | – | – | – | 2.38
